Measurements as given in article PMC3113562 (Nucleic Acids Research, 2011).
Read-outs that look alike come from different tables or passages of the source.

Experiments:
[1] = biological target: T1, human 8-oxoguanine DNA glycosylase (OGG1) (Homo sapiens, UniProt O15527); assay type: biochemical; details: for ΔΔG° cognate vs non-cognate ligand: from ratio of Ki values, T = 310 K; for increase in the affinity for OGG1 vs the corresponding non-cognate ligand: ratio of Ki (KM) values, vs dGMP, ss G11 or ds G11
Method in brief: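 Recombinant human OGG1 from E. coli BL21(DE3), with active enzyme titrated by burst-phase kinetics. Reaction: 0.5 nM enzyme and 22 nM (2 × KM) oxoG ds substrate in 50 mM Tris–HCl pH 7.5, 100 mM NaCl, 1 mM EDTA, 1 mM DTT, 37°C, 2–10 min, NaOH-quenched. Competitor spans 0.1–10 × I50. Ki = I50/3; ΔG° = –RT ln Kd (310 K); ΔΔG° from differences.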

[2] = biological target: T1, human 8-oxoguanine DNA glycosylase (OGG1); details: cited from earlier work
[3] = system: E. coli 8-oxoguanine DNA glycosylase (Fpg); details: read-out: Ki (Fpg); cited from earlier work
[4] = read-out: Ki (affinity for OGG1)

T1 sequence (O15527 whole entry): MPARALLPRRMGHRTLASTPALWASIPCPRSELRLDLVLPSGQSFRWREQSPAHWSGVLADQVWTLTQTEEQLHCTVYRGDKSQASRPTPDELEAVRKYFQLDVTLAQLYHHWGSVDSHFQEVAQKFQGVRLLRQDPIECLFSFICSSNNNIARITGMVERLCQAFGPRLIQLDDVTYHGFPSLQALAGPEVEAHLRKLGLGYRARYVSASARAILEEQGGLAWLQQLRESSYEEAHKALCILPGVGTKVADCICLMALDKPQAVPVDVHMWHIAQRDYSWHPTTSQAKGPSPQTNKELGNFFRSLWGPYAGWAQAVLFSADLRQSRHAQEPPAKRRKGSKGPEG

Ki [1, 4] [µM] | ΔΔG° cognate vs non-cognate ligand [1] [kcal/mol] | increase in the affinity for OGG1 vs the corresponding non-cognate ligand [1] [fold] | Compound | cleavage by OGG1 [2] | also measured
140 | – | – | r(pA)10 | – | –
– | – | – | O=P(O)(O)O [Pi, orthophosphate, reference compound] | – | Ki [1]: 68000 µM
0.08 | ~-3.3 | 250 | dCdp(TCTCCCTTCXCTCCTTTCCTCT) [OG11] | not cleaved | –
130 | – | – | r(pC)10 | – | –
– | -0.8 | 4.1 | Nc1nc2c([nH]c(=O)n2[C@H]2C[C@H](O)[C@@H](COP(=O)(O)O)O2)c(=O)[nH]1 [oxo-dGMP, reference compound] | not cleaved | tighter binding than one non-cognate d(pN)n unit within DNA ([1]; vs extrapolated Ki = 12 mM): ~7.5 fold

Compound | Ki [1, 4] [µM] | ΔΔG° cognate vs non-cognate ligand [1] [kcal/mol] | increase in the affinity for OGG1 vs the corresponding non-cognate ligand [1] [fold] | cleavage by OGG1 [2] | also measured
dCdp(TCTCCCTTCGCTCCTTTCCTCT) (5'-dC with phosphate prefix in name, chemistry otherwise not given here) [G11] | 20 | – | – | – | Ki [3]: 10 µM
